Results from ChEMBL document CHEMBL4373718, “Germacrane Sesquiterpenoids as a New Type of Anticardiac Fibrosis Agent Targeting Transforming Growth Factor β Type I Receptor” (J Med Chem, 2019).
Activity calls are given as the source filed them. No cut-off for these calls is given here.

Tests used:
[1] = system: Rattus norvegicus; experiment: Antifibrotic activity in abdominal aortic constriction Sprague-Dawley rat model of cardiac fibrosis assessed as down regulation of fibronectin expression in heart at 5 mg/kg, ip administered once daily for 4 weeks measured post-last dose by Western blot analysis; assay type: functional, organism-based
Procedure, shortened: (§1)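 AAC rats dosed ip daily for 4 weeks, n=8 per group. Hearts homogenized in lysis buffer with protease and phosphatase inhibitors and spun at 12,000 rpm for 30 min at 4 °C. Nuclear and cytoplasmic fractions prepared with a kit. Protein measured by BCA; 30 µg run on 10% SDS-PAGE, transferred to PVDF and immunoblotted; bands quantified by densitometry.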

[2] = system: Rattus norvegicus; experiment: Antifibrotic activity in abdominal aortic constriction Sprague-Dawley rat model of cardiac fibrosis assessed as decrease in heart fibronectin level at 5 mg/kg, ip administered once daily for 4 weeks measured post-last dose by immunohistochemical analysis relative to control; assay type: functional; set-up: scale not given: the % may be the effect or the level left
Procedure, shortened: (§2)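 Male SD rats (200–250 g) with abdominal aortic constriction (suture tied over a 21-G probe above the renal arteries), under pentobarbital 30 mg/kg ip. Dosed ip daily for 4 weeks. Vehicle was saline with 0.5% DMSO and 5% Kolliphor HS 15. Groups: sham, AAC, AAC+nifedipine 10 mg/kg, n=8 each. Formalin-fixed paraffin sections 4 µm thick; FN and α-SMA by immunohistochemistry, collagen by Masson's trichrome; stained area measured.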

[3] = molecular target: T1, TGF-beta receptor type-1 (Rattus norvegicus) (UniProt P80204); experiment: Inhibition of TGFbeta1 receptor in TGFbeta1-stimulated Sprague-Dawley rat cardiac fibroblasts assessed as reduction in collagen 3 mRNA expression at 2.5 to 10 uM measured after 12 hrs by qRT-PCR analysis
T1 sequence (whole entry): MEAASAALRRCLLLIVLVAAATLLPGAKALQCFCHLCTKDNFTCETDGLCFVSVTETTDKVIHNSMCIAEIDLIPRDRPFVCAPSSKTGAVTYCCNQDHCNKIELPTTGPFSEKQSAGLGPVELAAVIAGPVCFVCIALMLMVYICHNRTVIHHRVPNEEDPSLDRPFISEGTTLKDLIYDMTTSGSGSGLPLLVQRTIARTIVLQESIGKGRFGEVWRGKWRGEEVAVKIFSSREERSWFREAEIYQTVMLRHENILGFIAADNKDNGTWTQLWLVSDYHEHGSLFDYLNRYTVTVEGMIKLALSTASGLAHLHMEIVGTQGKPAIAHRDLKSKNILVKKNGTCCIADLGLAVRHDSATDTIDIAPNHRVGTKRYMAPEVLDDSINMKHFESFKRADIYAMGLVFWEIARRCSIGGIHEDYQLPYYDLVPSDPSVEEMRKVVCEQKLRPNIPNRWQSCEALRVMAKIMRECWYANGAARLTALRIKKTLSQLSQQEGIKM
Procedure, shortened: (§3)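 Primary rat cardiac fibroblasts (3×10^5 per well) treated with compound plus 10 ng/mL TGFβ1 for 12 h. Total RNA extracted and target transcripts measured by SYBR Green qRT-PCR, normalized to GAPDH.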

[4] = system: Rattus norvegicus; experiment: Antifibrotic activity in abdominal aortic constriction Sprague-Dawley rat model of cardiac fibrosis assessed as reduction in Smad3 phosphorylation in heart at 5 mg/kg, ip administered once daily for 4 weeks measured post-last dose by immunohistochemical analysis; assay type: functional, organism-based
Procedure, shortened: (§4)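 AAC rats dosed ip daily for 4 weeks, n=8 per group. Phospho-Smad2/3 stained by immunohistochemistry on 4 µm paraffin heart sections. Stained area summed over 6 fields per rat for statistics.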

[5] = molecular target: T1, TGF-beta receptor type-1 (Rattus norvegicus); experiment: Inhibition of TGFbeta1 receptor in TGFbeta1-stimulated Sprague-Dawley rat cardiac fibroblasts assessed as reduction in Smad3 nuclear translocation at 10 uM measured after 5 mins by DAPI staining-based laser confocal microscopic analysis
Procedure, shortened: (§5)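 Primary rat cardiac fibroblasts treated with 10 µM compound plus 10 ng/mL TGFβ1 for 5 min. Fixed in 4% PFA, permeabilized with 0.1% Triton X-100, blocked with goat serum. Stained with anti-Smad2 or anti-Smad3 overnight at 4 °C, then Alexa 594 secondary and DAPI nuclear stain. Imaged by confocal microscopy.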

[6] = system: Rattus norvegicus; experiment: Antifibrotic activity in abdominal aortic constriction Sprague-Dawley rat model of cardiac fibrosis assessed as reduction in Smad3 phosphorylation in heart at 5 mg/kg, ip administered once daily for 4 weeks measured post-last dose by Western blot analysis; assay type: functional, organism-based; procedure, shortened: as §1
[7] = system: Rattus norvegicus; experiment: Antifibrotic activity in abdominal aortic constriction Sprague-Dawley rat model of cardiac fibrosis assessed as ejection fraction at 5 mg/kg, ip administered once daily for 4 weeks measured post-last dose by echocardiography (reference value: 79.59 +/- 3.13%); assay type: functional
[8] = system: Rattus norvegicus; experiment: Antifibrotic activity in abdominal aortic constriction Sprague-Dawley rat model of cardiac fibrosis assessed as decrease in heart collagen level at 5 mg/kg, ip administered once daily for 4 weeks measured post-last dose by Masson's trichrome staining-based histological analysis relative to control; assay type: functional; set-up: scale not given: the % may be the effect or the level left; procedure, shortened: as §2
[9] = molecular target: T1, TGF-beta receptor type-1 (Rattus norvegicus); experiment: Inhibition of TGFbeta1 receptor in TGFbeta1-stimulated Sprague-Dawley rat cardiac fibroblasts assessed as reduction in collagen 1 expression measured after 12 hrs by Western blot analysis
Procedure, shortened: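 Primary rat cardiac fibroblasts (passages 2–4, 3×10^5 per well) treated with compound plus 10 ng/mL TGFβ1 for 12 h; tested at 2.5, 5 and 10 µM. Lysates run on 10% SDS-PAGE (30 µg protein), probed for FN, α-SMA and collagen I/III, and quantified by densitometry against GAPDH. N=3 independent experiments.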

[10] = system: Rattus norvegicus; experiment: Antifibrotic activity in abdominal aortic constriction Sprague-Dawley rat model of cardiac fibrosis assessed as reduction in Smad2 phosphorylation in heart at 5 mg/kg, ip administered once daily for 4 weeks measured post-last dose by immunohistochemical analysis; assay type: functional, organism-based; procedure, shortened: as §4
[11] = molecular target: T1, TGF-beta receptor type-1 (Rattus norvegicus); experiment: Inhibition of TGFbeta1 receptor in TGFbeta1-stimulated Sprague-Dawley rat cardiac fibroblasts assessed as reduction in Smad3 nuclear translocation at 10 uM measured after 5 mins by Western blot analysis
Procedure, shortened: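 Primary rat cardiac fibroblasts treated with 10 µM compound plus 10 ng/mL TGFβ1 for 5 min. Nuclear and cytosolic fractions separated with a kit and Smad2/Smad3 measured by Western blot.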

[12] = system: Rattus norvegicus; experiment: Antifibrotic activity in abdominal aortic constriction Sprague-Dawley rat model of cardiac fibrosis assessed as diastolic left ventricular internal diameter at 5 mg/kg, ip administered once daily for 4 weeks measured post-last dose by echocardiography (reference value: 7.60 +/- 0.63 mm); assay type: functional
[13] = molecular target: T1, TGF-beta receptor type-1 (Rattus norvegicus); experiment: Inhibition of TGFbeta1 receptor in TGFbeta1-stimulated Sprague-Dawley rat cardiac fibroblasts assessed as reduction in Smad2 nuclear translocation at 10 uM measured after 5 mins by DAPI staining-based laser confocal microscopic analysis; procedure, shortened: as §5
[14] = system: Rattus norvegicus; experiment: Antifibrotic activity in abdominal aortic constriction Sprague-Dawley rat model of cardiac fibrosis assessed as decrease in heart alpha-SMA level at 5 mg/kg, ip administered once daily for 4 weeks measured post-last dose by immunohistochemical analysis relative to control; assay type: functional; set-up: scale not given: the % may be the effect or the level left; procedure, shortened: as §2
[15] = system: Rattus norvegicus; experiment: Antifibrotic activity in abdominal aortic constriction Sprague-Dawley rat model of cardiac fibrosis assessed as down regulation of alpha-SMA expression in heart at 5 mg/kg, ip administered once daily for 4 weeks measured post-last dose by Western blot analysis; assay type: functional, organism-based; procedure, shortened: as §1
[16] = system: Rattus norvegicus; experiment: Antifibrotic activity in abdominal aortic constriction Sprague-Dawley rat model of cardiac fibrosis assessed as diastolic left ventricular posterior wall thickness at 5 mg/kg, ip administered once daily for 4 weeks measured post-last dose by echocardiography (reference value: 2.33 +/- 0.31 mm); assay type: functional
[17] = molecular target: T1, TGF-beta receptor type-1 (Rattus norvegicus); experiment: Inhibition of TGFbeta1 receptor in TGFbeta1-stimulated Sprague-Dawley rat cardiac fibroblasts assessed as reduction in fibronectin mRNA expression at 2.5 to 10 uM measured after 12 hrs by qRT-PCR analysis; procedure, shortened: as §3

inhibition [3]: Active
inhibition [5]: Active
inhibition [9]: Dose-dependent effect
inhibition [11]: Active
inhibition [13]: Active
inhibition [17]: Active
SMILES: C=C(C)[C@@H]1C/C=C(\C)C(=O)CCC2=C[C@@H]1OC2=O
Activity [1]: Active
Activity [2]: 90.7%
Activity [4]: Active
Activity [6]: Active
Activity [7]: 71.38%
Activity [8]: 65.6%
Activity [10]: Active
Activity [12]: 8.3 mm
Activity [14]: 88.8%
Activity [15]: Active
Activity [16]: 2 mm
